Source: ChEMBL document CHEMBL1144660, “Docking and hydropathic scoring of polysubstituted pyrrole compounds with antitubulin activity” (Bioorg Med Chem, 2008)

Experiments:
MDA-MB-435 = assay: Antiproliferative activity against human MDA-MB-435 cells after 48 hrs by SRB assay; assay type: functional, cell-based; conditions: MDA-MB-435, 48 h
[1] = Inhibition of tubulin polymerization in rat A10 cells after 18 hrs by indirect immunofluorescence technique; assay type: cell-based
Procedure, shortened: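 A-10 cells were exposed to a range of concentrations for 18 hr, fixed, and stained with a β-tubulin antibody for microtubules and with DAPI for DNA. Percent microtubule loss was scored visually at each concentration, averaged over 3 independent experiments, and plotted against concentration to calculate EC50.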

Row | Structure (SMILES) | IC50 (MDA-MB-435; read-out: IC50) | IC50 (MDA-MB-435; read-out: Log IC50 (converted)) | EC50 [1]
1 | CCOC(=O)c1[nH]c(Br)c(-c2ccc(Cl)cc2)c1Br | 0.919 µM | 0.912 µM | > 50 µM
2 | CCOC(=O)c1[nH]c(Br)c(-c2cc(OC)c(OC)cc2Br)c1Br | 1.1 µM | 1.12 µM | 7.1 µM
3 | CCOC(=O)c1[nH]c(Br)c(-c2ccc(C)cc2)c1Br | 2.2 µM | 2 µM | > 50 µM
4 | CCOC(=O)c1[nH]c(Br)c(-c2ccc(Br)cc2)c1Br | 0.312 µM | 0.309 µM | > 50 µM
5 | CCOC(=O)c1[nH]c(Br)c(-c2cccc(OC)c2)c1Br | 0.278 µM | 0.282 µM | 2.4 µM
6 | CCOC(=O)c1[nH]c(Br)c(-c2ccc3ccccc3c2)c1Br | 1.4 µM | 1.41 µM | 7.5 µM
7 | CCOC(=O)c1c[nH]c(C(=O)c2ccc(OC)cc2)c1-c1ccc(OC)cc1 | 10 µM | 10 µM | > 50 µM
8 | CCOC(=O)c1cc(-c2ccc(OC)cc2)c(C(=O)c2ccc(OC)cc2)[nH]1 | 2.6 µM | 2.63 µM | > 50 µM
9 | CCOC(=O)c1[nH]c(Br)c(-c2ccccc2)c1Br | 10 µM | 10 µM | > 50 µM
10 | CCOC(=O)c1[nH]c(Br)c(-c2ccc(OC)cc2)c1Br | 0.361 µM | 0.363 µM | 5.1 µM
11 | CCOC(=O)c1[nH]c(C(=O)c2ccc(OC)cc2)c(-c2ccc(OC)cc2)c1Br | 1.9 µM | 1.91 µM | > 50 µM
12 | CCOC(=O)c1cc(-c2ccc(OC)cc2)c(Cl)[nH]1 | 5 µM | 5.01 µM | > 50 µM
13 | COc1cc2c(c(OC)c1OC)-c1ccc(OC)c(=O)cc1C(NC(=O)CS)CC2 (centres undefined) | 2 µM | 2 µM | –

More lines, now with the values ahead:

Row | IC50 (MDA-MB-435; read-out: IC50) | IC50 (MDA-MB-435; read-out: Log IC50 (converted)) | EC50 [1] | Structure (SMILES)
14 | – | 0.0182 µM | – | CCOC(=O)c1[nH]c(Br)c(-c2ccc(OC)c(OC)c2)c1Br
15 | 10 µM | 10 µM | > 50 µM | COC(=O)c1c(-c2ccc(OC)c(OC)c2)c(-c2ccc(OC)c(OC)c2)cn1CCc1ccc(OC)c(OC)c1
16 | > 10 µM | 100 µM | > 50 µM | CCOC(=O)c1[nH]cc(-c2ccc(OC)cc2)c1-c1ccc(OC)cc1
17 | 4.2 µM | 4.27 µM | > 50 µM | CCOC(=O)c1[nH]c(C(=O)c2ccc(OC)cc2)c(-c2ccc(OC)cc2)c1-c1ccc(OC)cc1
18 | 13 µM | 12.9 µM | > 50 µM | CCOC(=O)c1[nH]c(Br)c(-c2cc(OC)c(OC)c(OC)c2)c1Br
19 | > 20 µM | 200 µM | > 50 µM | COc1ccc(C(=O)c2[nH]c(C(=O)c3ccc(OC)cc3)c(-c3ccc(OC)cc3)c2-c2ccc(OC)cc2)cc1
